Experiment [1] concerns the target T1, Glutamate receptor ionotropic, AMPA (Rattus norvegicus) (UniProt P19491+P19492+P19493+P19490). As to the kind of experiment: Antagonistic activity against Ionotropic glutamate receptor AMPA was determined by the percentage of 45 [Ca2+] influx in cerebellar neurons at the concentration 1 mM. It is filed as functional. Summed up: (§1)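 Cerebellar neurons cultured from 7-day-old rats (used at 8-9 days) had 45Ca2+ influx (1 µCi/mL) measured over 15 min at room temperature in Locke's buffer with 1 mM Mg2+, 30 µM AMPA, 10 µM cyclothiazide and 1 µM MK-801. Cells were washed three times ice-cold, dissolved in NaOH and counted, normalized to protein. Results are % of net AMPA-alone influx, mean ± S.E.M., six measurements from two preparations.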

Experiment [2] addresses T1, Glutamate receptor ionotropic, AMPA (Rattus norvegicus). Description: Antagonistic activity against Ionotropic glutamate receptor AMPA was determined by the percentage of 45 [Ca2+] influx in cerebellar neurons at the concentration 100 uM. It is filed as functional. Summed up: as §1
The target in experiment [3] is Metabotropic glutamate receptor 4 (Rattus norvegicus, UniProt P31423). As to the kind of experiment: Antagonistic activity against rat (mGluR) metabotropic glutamate receptor 4a stably expressed in chinese hamster ovary (CHO) cells. It is filed as functional, cell-based.
Sequence of Metabotropic glutamate receptor 4 (P31423 whole entry): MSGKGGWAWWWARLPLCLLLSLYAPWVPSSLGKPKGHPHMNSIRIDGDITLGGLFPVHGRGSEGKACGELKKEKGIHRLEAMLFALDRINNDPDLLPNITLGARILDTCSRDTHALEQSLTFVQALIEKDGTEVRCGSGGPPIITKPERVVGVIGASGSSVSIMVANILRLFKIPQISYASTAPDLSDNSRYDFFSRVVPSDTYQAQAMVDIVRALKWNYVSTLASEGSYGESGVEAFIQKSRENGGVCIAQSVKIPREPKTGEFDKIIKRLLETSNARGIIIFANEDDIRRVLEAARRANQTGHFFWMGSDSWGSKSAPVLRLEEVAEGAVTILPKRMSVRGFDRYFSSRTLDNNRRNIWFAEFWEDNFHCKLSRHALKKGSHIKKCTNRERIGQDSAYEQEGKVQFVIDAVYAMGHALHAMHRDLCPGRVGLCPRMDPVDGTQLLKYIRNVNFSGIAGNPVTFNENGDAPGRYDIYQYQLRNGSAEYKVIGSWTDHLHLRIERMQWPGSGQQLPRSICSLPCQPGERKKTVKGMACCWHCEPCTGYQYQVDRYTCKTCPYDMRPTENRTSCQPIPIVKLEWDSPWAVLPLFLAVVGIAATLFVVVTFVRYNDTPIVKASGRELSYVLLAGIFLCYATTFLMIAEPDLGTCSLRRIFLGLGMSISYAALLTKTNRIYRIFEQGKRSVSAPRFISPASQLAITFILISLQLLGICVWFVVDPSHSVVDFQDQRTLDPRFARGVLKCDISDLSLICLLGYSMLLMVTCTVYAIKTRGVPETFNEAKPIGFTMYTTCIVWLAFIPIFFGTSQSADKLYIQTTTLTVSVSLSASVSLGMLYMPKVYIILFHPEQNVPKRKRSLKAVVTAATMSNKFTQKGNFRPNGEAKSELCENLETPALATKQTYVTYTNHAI
For experiment [4], the target named is T2, Glutamate receptor ionotropic, kainate (Rattus norvegicus) (UniProt P22756+Q01812+P42260+P42264+Q63273). Description: Antagonistic activity against Ionotropic glutamate receptor kainate was determined by the percentage of 45 [Ca2+] influx in cerebellar neurons at the concentration 1 mM. It is filed as functional. Summed up:
(§2)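 Rat cerebellar neurons (7-day-old pups, 8-9 days in culture) were given 45CaCl2 (1 µCi/mL) in Locke's buffer with 1 mM Mg2+, 50 µM kainate and 1 µM MK-801, for 15 min at room temperature. After three ice-cold washes and dissolution in 0.5 M NaOH, radioactivity and protein were measured. Results are % of net kainate-alone influx, mean ± S.E.M., n=6 from two preparations.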

Experiment [5] has as its target Metabotropic glutamate receptor 1 (Rattus norvegicus, UniProt P23385). Description: Antagonistic activity against rat (mGluR) metabotropic glutamate receptor 1a stably expressed in chinese hamster ovary (CHO) cells. It is filed as functional, cell-based. Summed up:
(§3)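 CHO cells expressing the receptor were labelled overnight with myo-[3H]inositol in glutamine-free medium. They were then exposed to compounds for 30 min at 37 °C in Locke's buffer (HEPES, pH 7.4) with 20 mM LiCl. Inositol phosphates were extracted for 10 min with 0.1 M HCl and separated by anion-exchange chromatography.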

Experiment [6] addresses Metabotropic glutamate receptor 5 (Rattus norvegicus, UniProt P31424). Description: Antagonistic activity against rat (mGluR) metabotropic glutamate receptor 5a stably expressed in chinese hamster ovary (CHO) cells. In kind it is functional, cell-based. Summed up:
as §3

In experiment [7] the target is T3, Glutamate NMDA receptor (Rattus norvegicus) (UniProt P35439+Q00959+Q00960+Q00961+Q62645+Q8VHN2+Q9R1M7). As to the kind of experiment: Antagonistic activity against NMDA ionotropic glutamate receptor was determined by the percentage of 45 [Ca2+] influx in cerebellar neurons at the concentration 1 mM. In kind it is functional. Summed up:
(§4)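 Rat cerebellar neurons (7-day-old pups, 8-9 days in culture) were incubated for 15 min at room temperature in Mg2+-free Locke's buffer with 1 µCi/mL 45CaCl2, 100 µM NMDA, 1 µM glycine and 10 µM NBQX. Cells were washed three times with ice-cold buffer and dissolved in 0.5 M NaOH to count radioactivity and protein. Results are % of net agonist-alone influx, mean ± S.E.M. of six measurements from two culture preparations.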

Experiment [8] addresses T2, Glutamate receptor ionotropic, kainate (Rattus norvegicus). Description: Antagonistic activity against Ionotropic glutamate receptor kainate was determined by the percentage of 45 [Ca2+] influx in cerebellar neurons at the concentration 100 uM. It is filed as functional. Summed up:
as §2

Experiment [9] deals with Metabotropic glutamate receptor 6 (Rattus norvegicus, UniProt P35349). As to the kind of experiment: Antagonistic activity against rat (mGluR) metabotropic glutamate receptor 6 stably expressed in chinese hamster ovary (CHO) cells. It is filed as functional, cell-based.
Sequence of Metabotropic glutamate receptor 6 (P35349 whole entry): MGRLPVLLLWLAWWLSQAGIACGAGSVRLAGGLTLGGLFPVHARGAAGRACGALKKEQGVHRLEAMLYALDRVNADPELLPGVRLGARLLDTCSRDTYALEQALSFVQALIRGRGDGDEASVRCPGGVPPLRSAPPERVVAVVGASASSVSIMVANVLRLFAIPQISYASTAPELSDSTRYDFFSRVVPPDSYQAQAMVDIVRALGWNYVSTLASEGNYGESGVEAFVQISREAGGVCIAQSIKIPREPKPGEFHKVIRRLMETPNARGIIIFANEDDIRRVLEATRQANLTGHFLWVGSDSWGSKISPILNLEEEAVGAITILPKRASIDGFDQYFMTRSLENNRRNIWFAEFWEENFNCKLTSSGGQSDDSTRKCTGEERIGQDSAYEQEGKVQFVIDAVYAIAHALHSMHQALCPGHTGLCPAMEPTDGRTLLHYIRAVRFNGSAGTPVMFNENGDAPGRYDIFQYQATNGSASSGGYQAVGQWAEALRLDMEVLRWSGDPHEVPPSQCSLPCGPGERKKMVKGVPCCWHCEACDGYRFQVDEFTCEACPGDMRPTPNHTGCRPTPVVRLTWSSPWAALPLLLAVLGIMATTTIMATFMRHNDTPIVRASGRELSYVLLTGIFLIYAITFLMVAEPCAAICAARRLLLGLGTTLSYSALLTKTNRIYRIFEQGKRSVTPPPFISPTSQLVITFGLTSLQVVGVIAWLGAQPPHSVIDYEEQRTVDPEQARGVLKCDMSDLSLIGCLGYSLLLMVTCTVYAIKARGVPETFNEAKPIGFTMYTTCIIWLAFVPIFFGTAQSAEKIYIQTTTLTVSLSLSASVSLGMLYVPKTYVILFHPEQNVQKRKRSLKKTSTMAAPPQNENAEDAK
Experiment [10] deals with T3, Glutamate NMDA receptor (Rattus norvegicus). As to the kind of experiment: Antagonistic activity against NMDA ionotropic glutamate receptor was determined by the percentage of 45 [Ca2+] influx in cerebellar neurons at the concentration 100 uM. It is filed as functional. Summed up:
as §4

Sequence of Metabotropic glutamate receptor 5 (P31424 whole entry): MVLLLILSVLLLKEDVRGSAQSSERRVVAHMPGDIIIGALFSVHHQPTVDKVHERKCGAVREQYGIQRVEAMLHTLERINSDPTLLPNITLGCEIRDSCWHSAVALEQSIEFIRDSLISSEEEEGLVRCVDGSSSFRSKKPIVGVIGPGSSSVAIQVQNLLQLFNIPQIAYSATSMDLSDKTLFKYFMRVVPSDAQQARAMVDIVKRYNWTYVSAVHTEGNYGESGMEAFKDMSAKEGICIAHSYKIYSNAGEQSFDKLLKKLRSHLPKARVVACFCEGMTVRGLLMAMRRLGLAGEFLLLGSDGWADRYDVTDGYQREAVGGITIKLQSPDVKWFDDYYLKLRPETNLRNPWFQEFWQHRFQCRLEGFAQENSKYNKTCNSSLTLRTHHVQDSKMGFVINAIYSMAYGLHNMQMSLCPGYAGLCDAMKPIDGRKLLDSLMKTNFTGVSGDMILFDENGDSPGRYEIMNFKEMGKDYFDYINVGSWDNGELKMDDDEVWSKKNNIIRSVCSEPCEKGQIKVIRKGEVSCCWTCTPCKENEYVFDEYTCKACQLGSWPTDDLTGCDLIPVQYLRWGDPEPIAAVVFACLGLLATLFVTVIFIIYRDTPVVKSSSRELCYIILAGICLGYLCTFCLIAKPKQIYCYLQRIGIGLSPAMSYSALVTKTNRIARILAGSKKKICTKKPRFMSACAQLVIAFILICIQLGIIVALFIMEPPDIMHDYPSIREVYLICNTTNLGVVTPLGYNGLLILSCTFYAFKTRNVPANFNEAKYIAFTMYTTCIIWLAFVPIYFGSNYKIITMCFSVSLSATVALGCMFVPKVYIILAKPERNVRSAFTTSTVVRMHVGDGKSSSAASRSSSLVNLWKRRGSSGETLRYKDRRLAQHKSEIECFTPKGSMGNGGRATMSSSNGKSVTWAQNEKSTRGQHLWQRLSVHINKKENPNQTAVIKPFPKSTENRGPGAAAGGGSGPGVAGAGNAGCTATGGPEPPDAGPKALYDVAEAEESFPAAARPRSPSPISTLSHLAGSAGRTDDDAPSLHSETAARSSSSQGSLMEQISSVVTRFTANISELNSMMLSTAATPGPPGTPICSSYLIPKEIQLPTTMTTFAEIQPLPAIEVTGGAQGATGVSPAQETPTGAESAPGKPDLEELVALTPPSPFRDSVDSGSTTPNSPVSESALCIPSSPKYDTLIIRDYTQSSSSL
Sequence of Metabotropic glutamate receptor 1 (P23385 whole entry): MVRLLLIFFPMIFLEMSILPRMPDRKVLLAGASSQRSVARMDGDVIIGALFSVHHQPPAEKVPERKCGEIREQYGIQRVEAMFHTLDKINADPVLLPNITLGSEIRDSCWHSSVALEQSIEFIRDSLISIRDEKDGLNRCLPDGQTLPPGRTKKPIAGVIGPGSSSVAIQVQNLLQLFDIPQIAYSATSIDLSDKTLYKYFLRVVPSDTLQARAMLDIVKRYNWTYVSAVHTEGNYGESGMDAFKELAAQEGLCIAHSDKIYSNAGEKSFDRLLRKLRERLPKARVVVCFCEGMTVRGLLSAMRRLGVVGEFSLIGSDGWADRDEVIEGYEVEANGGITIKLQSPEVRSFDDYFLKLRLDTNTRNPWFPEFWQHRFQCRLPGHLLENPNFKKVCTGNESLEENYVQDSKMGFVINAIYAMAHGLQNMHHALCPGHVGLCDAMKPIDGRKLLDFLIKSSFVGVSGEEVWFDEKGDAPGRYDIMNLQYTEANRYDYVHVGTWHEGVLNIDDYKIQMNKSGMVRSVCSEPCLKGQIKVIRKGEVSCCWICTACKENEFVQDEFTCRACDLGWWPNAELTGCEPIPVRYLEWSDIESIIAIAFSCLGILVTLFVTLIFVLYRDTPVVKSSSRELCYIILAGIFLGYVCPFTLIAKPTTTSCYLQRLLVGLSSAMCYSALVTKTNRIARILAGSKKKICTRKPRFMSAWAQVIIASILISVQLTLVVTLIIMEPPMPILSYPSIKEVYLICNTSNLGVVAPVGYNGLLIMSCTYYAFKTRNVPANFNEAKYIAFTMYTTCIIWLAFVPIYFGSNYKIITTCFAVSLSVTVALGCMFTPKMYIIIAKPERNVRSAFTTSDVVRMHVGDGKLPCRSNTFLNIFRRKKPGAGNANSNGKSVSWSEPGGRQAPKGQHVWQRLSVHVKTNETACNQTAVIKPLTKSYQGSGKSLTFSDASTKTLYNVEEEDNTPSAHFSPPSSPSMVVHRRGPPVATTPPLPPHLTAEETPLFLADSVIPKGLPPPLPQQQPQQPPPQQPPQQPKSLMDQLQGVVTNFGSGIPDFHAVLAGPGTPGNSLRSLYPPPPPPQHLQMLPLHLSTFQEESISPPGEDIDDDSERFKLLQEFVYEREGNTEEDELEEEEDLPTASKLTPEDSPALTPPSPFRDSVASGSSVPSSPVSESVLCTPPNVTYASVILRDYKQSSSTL

`C[C@](N)(Cn1oc(=O)[nH]c1=O)C(=O)O`: the AMPA effect worked out at 89% in experiment [1] and 98% in experiment [2]. Moreover, the EC50 in experiment [3] was above 1000 µM; in experiment [5], around 500 µM; in experiment [6], around 1000 µM; in experiment [9] it was above 1000 µM. The values for the KA effect in experiment [4] and in [8] were 75% and 71%, respectively. Also, the NMDA effect in experiment [7] turned out to be 30%; in experiment [10], 105%.
As for `N[C@@](Cc1ccccc1)(Cn1oc(=O)[nH]c1=O)C(=O)O`, the AMPA effect in experiment [1] was found to be 103%; in [2], 113%. Besides, the EC50 in experiment [3] was above 1000 µM; in [5], around 300 µM; in experiment [6], around 300 µM; in experiment [9] it was above 1000 µM. Moreover, the results for the KA effect in experiment [4] and in [8] were 105% and 97%, respectively. For the same molecule, the values for the NMDA effect in experiment [7] and in experiment [10] were 52% and 84%, respectively.

For orientation: EC50 means the concentration giving half of the maximal effect. Low values mean higher potency in that assay, high ones lower potency in that assay.
